ChEMBL document CHEMBL5226344, “A Chemical Strategy for Intracellular Arming of an Endogenous Broad-Spectrum Antiviral Nucleotide” (J Med Chem, 2021)
Active and inactive are the calls of the source. The rule behind the calls is not given here.

Key:
West Nile virus [1] = test: (§1) Antiviral activity against West Nile virus infected in human Huh-7 cells assessed as log reduction in plaque forming units at 1 mM cells were pretreated with compound for 24 hrs followed by drug removal and subsequent viral infection for 1 hr and later incubated with compound and measured at 3 days post-infection; format: functional; conditions: time 4 day
Procedure, shortened: (§2)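 Cells in 24-well plates (2% FBS medium) pretreated 24 h with compound in medium (0, 0.1, 1 mM), medium removed, infected at MOI 0.1 for 1 h, washed three times, overlaid with drug-containing medium; 37°C, 5% CO2 for 3 days (WNV, 2003 crow isolate) or 4 days (ZIKV PRABC59); supernatant titered by plaque assay; triplicates; one-way ANOVA with Dunnett's test.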

West Nile virus [2] = test: (§3) Antiviral activity against West Nile virus infected in African green monkey Vero cells assessed as reduction in virus-induced cytopathic effect at 0.1 to 1 mM cells were pretreated with compound for 24 hrs followed by drug removal and subsequent viral infection for 1 hr and later incubated with compound and measured at 3 days post-infection; format: functional, organism-based; conditions: dose 0.1-1 mM, time 3.0 day
Huh-7 = test: Cytotoxicity against human Huh-7 cells assessed as reduction in cell viability at 0.1 to 1 mM incubated for 2 days by Alamar Blue assay; format: toxicity, cell-based; conditions: huh-7, 48 h, 1000 µM, dose 0.1-1 mM, time 2 day
Procedure, shortened: (§4)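 HUH7 (2,000 cells/well) or Vero (1,500 cells/well) seeded in 10% FBS medium, 24 h; serially diluted compound added (final DMSO 0.5%); incubated 2 or 5 days; Alamar blue added 2 h before read; fluorescence minus no-cell background, normalized to DMSO control; technical triplicates, at least three biological replicates.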

[3] = Drug metabolism in human Huh-7 cells expressing HINT1 assessed as ddhCTP level at 100 uM incubated for 24 hrs measured per 5 million cells by mass spectrometry (Rvb <0.01 nmol); conditions: huh-7, 24 h
Zika virus [4] = test: as §1, with “against Zika” for “against West Nile”, “virus PRABC59” for “virus”, “human Huh7.5” for “human Huh-7”, “at 0.1” for “at 1”, “at 4” for “at 3”; format: functional; design: dose or concentration left out as unconfirmed; conditions: time 5 day
[5] = Cytotoxicity against human Huh-7 cells assessed as cell viability at 1 mM incubated for 5 days by Alamar Blue assay; format: toxicity, cell-based; conditions: time 5 day, read-out: Activity; procedure, shortened: as §4
Zika virus [6] = test: Antiviral activity against Zika virus PRABC59 infected in African green monkey Vero cells assessed as reduction in virus-induced cytopathic effect at 0.1 to 1 mM cells were pretreated with compound for 24 hrs followed by drug removal and subsequent viral infection for 1 hr and later incubated with compound and measured at 4 days post-infection; format: functional, organism-based; conditions: dose 0.1-1 mM, time 5.0 day
[7] = Apparent permeability across apical to basolateral side in human Caco-2 cells at 2 to 10 uM incubated for 2 hrs […]; format: ADME, cell-based; conditions: dose 2-10 µM
Procedure, shortened: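 Caco-2 monolayers grown 21-28 days; compound at 2 or 10 μM in HBSS/10 mM HEPES pH 7.4 (DMSO <1%); 2 h at 37°C, 5% CO2; donor and receiver quantified by LC-MS against internal standard; monolayer integrity by Lucifer Yellow; Papp from receiver accumulation rate, volume, area 0.0804 cm2 and initial donor concentration.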

[8] = Drug metabolism in human Huh-7 cells transfected with HINT1 assessed as intracellular concentration of ddhCTP at 100 uM incubated for 24 hrs by mass spectrometry; format: ADME, cell-based; conditions: huh-7, 24 h
[9] = Metabolic stability of the compound in human plasma assessed as parent compound remaining at 2 uM measured upto 2 hrs by LC-MS analysis; format: ADME, cell-free
Procedure, shortened: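 Pooled human plasma (3 male, 3 female), pH 7.4, spiked to 2 μM final; 37°C; sampled at 0, 10, 30, 60, 120 min; quenched with MeCN:MeOH containing tolbutamide and labetalol; LC-MS peak-area ratio versus internal standards, percent remaining relative to t0; propantheline as positive control.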

Zika virus [10] = test: as §1, with “against Zika” for “against West Nile”, “virus PRABC59” for “virus”, “at 0.1” for “at 1”, “at 4” for “at 3”; format: functional; conditions: time 5 day; procedure, shortened: as §2
Vero = test: Cytotoxicity against African green monkey Vero cells assessed as reduction in cell viability at 0.1 to 1 mM incubated for 2 days by Alamar Blue assay; format: toxicity, cell-based; conditions: chlorocebus sabaeus, 48 h, 1000 µM, dose 0.1-1 mM, time 2 day; procedure, shortened: as §4
[11] = Cytotoxicity against African green monkey Vero cells assessed as cell viability at 1 mM incubated for 5 days by Alamar Blue assay; format: toxicity, cell-based; conditions: chlorocebus sabaeus, time 5 day, read-out: Activity; procedure, shortened: as §4
[12] = Stability of the compound in simulated gastric fluid assessed as parent compound remaining at 200 uM measured after 6 hrs by LC-MS/MS analysis; format: physicochemical; conditions: read-out: Stability
West Nile virus [13] = test: as §1, with “Huh7.5” for “Huh-7”; format: functional; conditions: time 4 day; procedure, shortened: as §2
[14] = (§5) Competitive inhibition of Zika virus RNA-dependent RNA polymerase assessed as chain termination by measuring inhibition of full length RNA production in presence of 10 uM CTP by primer extension assay based PAGE analysis
Procedure, shortened: (§6)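 Purified ZIKV NS5 RdRp (1 μM), E. coli-expressed ubiquitin fusion with C-terminal His tag. Assembled 30 min at 30 °C with pGGC RNA primer, 20-nt RNA template, ATP, GTP and [α-32P]-ATP in HEPES pH 7.5 buffer with Mg2+. Started with UTP, 10 μM CTP and ddhCTP 0–5000 μM, 5 min, EDTA quench. Full-length RNA scored by denaturing 23% PAGE. IC50 from curve fits, 3 independent repeats.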

Zika virus [15] = test: as §5; procedure, shortened: as §6
West Nile virus [16] = test: as §3, with “human Huh7.5” for “African green monkey Vero”; format: functional, organism-based; conditions: dose 0.1-1 mM, time 3.0 day
Procedure, shortened: (§7)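 Cells grown in DMEM with 2% FBS, pretreated 24 h before confluency with media containing 0, 0.1 or 1 mM compound (diluted from DMSO stocks). Media removed, WNV (2003 crow isolate) added at MOI 0.1 for 1 h, then washed 3x with HBSS. Drug-containing overlay applied, 37°C, 5% CO2, 3 days. Media harvested, titre by plaque titration, triplicate. One-way ANOVA with Dunnett's test.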

West Nile virus [17] = test: as §3, with “human Huh-7” for “African green monkey Vero”; format: functional, organism-based; conditions: dose 0.1-1 mM, time 3.0 day; procedure, shortened: as §7

Row | SMILES | Activity (West Nile virus [1]) | Activity (West Nile virus [2]) | Activity (Huh-7) | Drug metabolism [3] | Activity (Zika virus [4]) | viability at 120 h, 1000 µM [5] | Activity (Zika virus [6]) | Papp A→B at 2 h, up to 10 µM [7] | Drug metabolism [8] | Stability [9] | Activity (Zika virus [10]) | Activity (Vero) | viability at 120 h, 1000 µM [11] | remaining at 6 h, 200 µM [12] | Activity (West Nile virus [13]) | IC50 [14] | inhibition (Zika virus [15]) | Activity (West Nile virus [16]) | Activity (West Nile virus [17])
1 | CC(C)OC(=O)[C@H](C)N[P@@](=O)(OCC1=C[C@@H](O)[C@H](n2ccc(N)nc2=O)O1)Oc1ccccc1 | >4 log10PFU/ml | inactive | Non-Toxic | 3.8 nmol | >1 log10PFU/ml | > 60% | inactive | 0.03 ×10⁻⁶ cm/s | > 1 mM | > 87% | >1 log10PFU/ml | Non-Toxic | > 60% | 76% | >4 log10PFU/ml | – | – | – | –
2 | Nc1ccn([C@@H]2OC(COP(=O)(O)OP(=O)(O)OP(=O)(O)O)=C[C@H]2O)c(=O)n1 | – | – | – | – | – | – | – | – | – | – | – | – | – | – | – | 320 µM | Dose-Dependent Effect | – | –
3 | Nc1ccn([C@@H]2OC(CO)=C[C@H]2O)c(=O)n1 | – | inactive | Non-Toxic | 0.13 nmol | – | – | – | – | – | – | – | Non-Toxic | – | – | – | – | – | inactive | inactive
